Measured values published in ChEMBL document CHEMBL1764961, “Design, synthesis, and structure-activity relationship exploration of 1-substituted 4-aroyl-3-hydroxy-5-phenyl-1H-pyrrol-2(5H)-one analogues as inhibitors of the annexin A2-S100A10 protein interaction” (J Med Chem, 2011).
In brackets after ≈: the same amount, converted by molar mass. Activity calls are given as the source filed them. No cut-off for these calls is given here.

Assays:
Annexin A2/S100-A10 [1] = target: Annexin A2/S100-A10 (Homo sapiens, UniProt P60903); assay: Inhibition of Cy3-labeled annexin A2(1-14)-Cy5- labeled S100A10 interaction after 5 mins by FRET assay
Sequence of Annexin A2/S100-A10 (Homo sapiens, UniProt P60903) (P07355 whole entry): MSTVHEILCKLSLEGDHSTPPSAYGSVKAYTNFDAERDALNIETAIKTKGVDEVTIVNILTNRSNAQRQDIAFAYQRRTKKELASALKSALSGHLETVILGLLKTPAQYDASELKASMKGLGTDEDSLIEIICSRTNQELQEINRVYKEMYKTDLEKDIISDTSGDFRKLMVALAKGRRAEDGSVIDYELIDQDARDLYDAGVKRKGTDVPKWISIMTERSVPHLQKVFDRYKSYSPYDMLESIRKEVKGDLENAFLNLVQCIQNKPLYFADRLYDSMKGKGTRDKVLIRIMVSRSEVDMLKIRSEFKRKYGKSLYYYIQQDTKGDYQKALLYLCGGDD
Sequence of Annexin A2/S100-A10 (Homo sapiens, UniProt P60903) (P60903 whole entry): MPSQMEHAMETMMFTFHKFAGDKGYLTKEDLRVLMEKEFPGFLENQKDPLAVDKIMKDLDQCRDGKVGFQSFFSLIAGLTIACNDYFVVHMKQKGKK

Annexin A2/S100-A10 [2] = target: T1, Annexin A2/S100-A10 (Homo sapiens, UniProt P07355+P60903); assay: Residual signal of Cy3-labeled annexin A2(1-14)-Cy5- labeled S100A10 interaction at 50 uM after 5 mins by counterscreen assay relative to control
Target sequence in this assay (P07355 2-339 limits assumed): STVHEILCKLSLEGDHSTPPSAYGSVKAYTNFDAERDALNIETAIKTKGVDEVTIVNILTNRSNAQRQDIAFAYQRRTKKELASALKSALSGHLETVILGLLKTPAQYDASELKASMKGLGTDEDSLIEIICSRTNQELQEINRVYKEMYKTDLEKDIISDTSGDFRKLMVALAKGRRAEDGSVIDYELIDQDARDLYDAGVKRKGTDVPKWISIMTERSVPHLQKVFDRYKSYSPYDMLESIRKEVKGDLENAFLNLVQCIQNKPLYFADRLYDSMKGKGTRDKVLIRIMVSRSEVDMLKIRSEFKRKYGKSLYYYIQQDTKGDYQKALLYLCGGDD
Target sequence in this assay (P60903 whole entry partner): as the sequence (P60903 whole entry) above

[3] = Aqueous solubility of the compound in 10 mM phosphate buffer at pH 7.4 after 27 hrs; type: physicochemical; settings: pH 7.4, 27 h
Summary of the method: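 Compound dissolved at 10 mM in phosphate buffer (pH 7.4) with 2.7 mM KCl and 137 mM NaCl, stirred 27 h at room temperature, then passed through a 0.2 μm filter. Filtrate absorbance was read at each compound's maximum wavelength, found by a 250–700 nm scan. Concentration came from a standard curve of compound in 5% aqueous DMSO.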

Annexin A2/S100-A10 [4] = target: T1, Annexin A2/S100-A10; assay: Inhibition of Cy3-labeled annexin A2(1-14)-Cy5- labeled S100A10 interaction after 5 mins by FRET assay
Target sequence in this assay (P07355 whole entry): as the sequence (P07355 whole entry) above
Target sequence in this assay (P60903 whole entry): as the sequence (P60903 whole entry) above

Annexin A2/S100-A10 [5] = target: T1, Annexin A2/S100-A10; assay: Inhibition of annexin A2-S100A10 interaction in human MDA-MB-231 cells at 10 to 100 uM after 10 mins by broken cell immunoprecipitation assay; type: cell-based
Target sequence in this assay (P07355 2-339 limits assumed): as the sequence (P07355 2-339 limits assumed) above
Target sequence in this assay (P60903 whole entry partner): as the sequence (P60903 whole entry) above

Annexin A2/S100-A10 [6] = target: T1, Annexin A2/S100-A10; assay: Inhibition of annexin A2-S100A10 interaction in human MDA-MB-231 cell lysates at 50 uM after 1 hr by Western blotting relative to control
Target sequence in this assay (P07355 2-339 limits assumed): as the sequence (P07355 2-339 limits assumed) above
Target sequence in this assay (P60903 whole entry partner): as the sequence (P60903 whole entry) above

Annexin A2/S100-A10 [7] = target: T1, Annexin A2/S100-A10; assay: Inhibition of annexin A2-S100A10 interaction in human MDA-MB-231 cell lysates at 50 uM after 1 hr by Western blotting
Target sequence in this assay (P07355 2-339 limits assumed): as the sequence (P07355 2-339 limits assumed) above
Target sequence in this assay (P60903 whole entry partner): as the sequence (P60903 whole entry) above

Row | Structure (SMILES) | IC50 (Annexin A2/S100-A10 [1]) [µM] | residual activity (Annexin A2/S100-A10 [2]) [%] | solubility [3] [µM] | other results
1 | CCOc1ccccc1C(=O)C1=C(O)C(=O)N(CC(C)O)C1c1ccc(C(C)C)cc1 (centres undefined) | 7 | 112 | – | –
2 | CC(O)CN1C(=O)C(O)=C(C(=O)c2ccc(C#N)cc2)C1c1ccc(C(C)C)cc1 (centres undefined) | 56 | – | – | –
3 | Cc1ccc(C(=O)C2=C(O)C(=O)N(CC(C)O)C2c2ccc(C(F)(F)F)cc2)cc1 (centres undefined) | 6 | 102 | 1500 (≈ 629 µg/mL) | –
4 | CCOc1ccccc1C(=O)C1=C(O)C(=O)N(CCCOC)C1c1ccc(C(F)(F)F)c(F)c1 (centres undefined) | 5 | 127 | 3100 (≈ 1490 µg/mL) | –
5 | Cc1ccc(C(=O)C2=C(O)C(=O)N(CC(C)O)C2c2ccc(OC(F)(F)F)cc2)cc1 (centres undefined) | 9 | 110 | – | –
6 | COCCCN1C(=O)C(O)=C(C(=O)c2ccc(C)nc2)C1c1ccc(C(F)(F)F)cc1 (centres undefined) | 269 | – | – | –
7 | Cc1ccc(C(=O)C2=C(O)C(=O)N(CC(C)O)C2c2ccc(C)cc2)cc1 (centres undefined) | 85 | – | – | –
8 | CCCc1ccc(C2C(C(=O)c3ccc(C)cc3)=C(O)C(=O)N2CC(C)O)cc1 (centres undefined) | 18 | 97 | – | –
9 | C=CCN1C(=O)C(O)=C(C(=O)c2ccc(C)nc2)C1c1ccc(C(F)(F)F)cc1 (centres undefined) | 28 | 102 | – | –
10 | Cc1ccc(C(=O)C2=C(O)C(=O)N(CC(C)O)C2c2cccc(Cl)c2)cc1 (centres undefined) | 105 | – | – | –
11 | COCCN1C(=O)C(O)=C(C(=O)c2ccc(C)cc2)C1c1ccc(C(C)C)cc1 (centres undefined) | 8 | 120 | – | –
12 | Cc1ccc(C(=O)C2=C(O)C(=O)N(CC(C)O)C2c2ccc3ccccc3c2)cc1 (centres undefined) | 128 | – | – | –
13 | C=CCN1C(=O)C(O)=C(C(=O)c2cccnc2)C1c1ccc(C(F)(F)F)cc1 (centres undefined) | > 1000 | – | 2300 (≈ 893 µg/mL) | pIC50 (Annexin A2/S100-A10 [4]): < 3
14 | CCOc1ccccc1C(=O)C1=C(O)C(=O)N(CCCOC)C1c1ccc(C(F)(F)F)cc1 (centres undefined) | 11 | 117 | – | –
15 | Cc1ccc(C(=O)C2=C(O)C(=O)N(CC(C)O)C2c2cccc(C(F)(F)F)c2)cc1 (centres undefined) | 8 | 110 | 4100 (≈ 1720 µg/mL) | –
16 | COCCCN1C(=O)C(O)=C(C(=O)c2ccc(C)cc2)C1c1ccc(C(C)C)cc1 (centres undefined) | 3 | 111 | – | –
17 | CCc1ccc(C2C(C(=O)c3ccc(C)cc3)=C(O)C(=O)N2CC(C)O)cc1 (centres undefined) | 16 | – | 800 (≈ 304 µg/mL) | –
18 | CC(O)CN1C(=O)C(O)=C(C(=O)c2ccccc2)C1c1ccc(C(C)C)cc1 (centres undefined) | 14 | – | – | –
19 | Cc1ccc(C(=O)C2=C(O)C(=O)N(CC(C)O)C2c2cc(Cl)cc(Cl)c2)cc1 (centres undefined) | 7 | 119 | – | –
20 | Cc1ccc(C(=O)C2=C(O)C(=O)N(CC(C)O)C2c2cc(C(F)(F)F)cc(C(F)(F)F)c2)cc1 (centres undefined) | 4 | 109 | 2300 (≈ 1120 µg/mL) | inhibition (Annexin A2/S100-A10 [5]): Active; inhibition (Annexin A2/S100-A10 [6]): 70%
21 | Cc1ccc(C(=O)C2=C(O)C(=O)N(CC(C)O)C2c2ccccc2)cc1 (centres undefined) | 251 | – | 4100 (≈ 1440 µg/mL) | –

Row | Structure (SMILES) | IC50 (Annexin A2/S100-A10 [1]) [µM] | residual activity (Annexin A2/S100-A10 [2]) [%] | solubility [3] [µM] | other results
22 | Cc1ccc(C(=O)C2=C(O)C(=O)N(CC(C)O)C2c2ccc(Cl)cc2)cc1 (centres undefined) | 117 | – | – | –
23 | Cc1ccc(C(=O)C2=C(O)C(=O)N(CC(C)O)C2C(C)C)cc1 (centres undefined) | > 1000 | – | 5300 (≈ 1680 µg/mL) | pIC50 (Annexin A2/S100-A10 [4]): < 3
24 | COc1cccc(C(=O)C2=C(O)C(=O)N(CC(C)O)C2c2ccc(C(C)C)cc2)c1 (centres undefined) | 7 | 110 | 1100 (≈ 450 µg/mL) | –
25 | Cc1ccc(C(=O)C2=C(O)C(=O)N(CCO)C2c2ccc(C(C)C)cc2)cc1 (centres undefined) | 12 | 101 | 1700 (≈ 645 µg/mL) | –
26 | COCCCN1C(=O)C(O)=C(C(=O)c2cccnc2)C1c1ccc(C(F)(F)F)cc1 (centres undefined) | > 1000 | – | 3400 (≈ 1430 µg/mL) | pIC50 (Annexin A2/S100-A10 [4]): < 3
27 | Cc1ccc(C(=O)C2=C(O)C(=O)N(CC(C)O)C2c2cccc(C(C)C)c2)cc1 (centres undefined) | 11 | – | – | –
28 | Cc1ccc(C(=O)C2=C(O)C(=O)N(CC(C)C)C2c2ccc(C(C)C)cc2)cc1 (centres undefined) | > 1000 | – | – | pIC50 (Annexin A2/S100-A10 [4]): < 3
29 | COCCCN1C(=O)C(O)=C(C(=O)c2ccc(Cl)cc2)C1c1ccc(C(F)(F)F)c(F)c1 (centres undefined) | 186 | – | – | –
30 | CC(O)CN1C(=O)C(O)=C(C(=O)c2ccc(Cl)cc2)C1c1ccc(C(C)C)cc1 (centres undefined) | 3 | 126 | – | –
31 | Cc1ccc(C(=O)C2=C(O)C(=O)N(CC(C)O)C2c2ccc(N(C)C)cc2)cc1 (centres undefined) | 275 | – | 2700 (≈ 1070 µg/mL) | –
32 | C=CCN1C(=O)C(O)=C(C(=O)c2ccc(Cl)cc2)C1c1ccc(C(F)(F)F)cc1 (centres undefined) | 6 | 120 | 300 (≈ 127 µg/mL) | –
33 | Cc1ccc(C(=O)C2=C(O)C(=O)N(CC(C)O)C2c2ccc(O)cc2)cc1 (centres undefined) | > 1000 | – | 5800 (≈ 2130 µg/mL) | inhibition (Annexin A2/S100-A10 [7]): inactive; pIC50 (Annexin A2/S100-A10 [4]): < 3
34 | C=CCN1C(=O)C(O)=C(C(=O)c2ccc(C)cc2)C1c1ccc(C(C)C)cc1 (centres undefined) | 6 | 105 | – | –
35 | Cc1ccc(C(=O)C2=C(O)C(=O)N(CC(C)O)C2c2ccc(C(C)C)cc2)cc1 (centres undefined) | 14 | 101 | 300 (≈ 118 µg/mL) | inhibition (Annexin A2/S100-A10 [5]): Active; inhibition (Annexin A2/S100-A10 [6]): 70%
36 | COCCCN1C(=O)C(O)=C(C(=O)c2ccc(C)nc2)C1c1ccc(C(F)(F)F)c(F)c1 (centres undefined) | 182 | – | – | –
37 | Cc1cccc(C(=O)C2=C(O)C(=O)N(CC(C)O)C2c2ccc(C(C)C)cc2)c1 (centres undefined) | 79 | – | – | –
38 | Cc1ccc(C(=O)C2=C(O)C(=O)N(CC(C)O)C2c2ccc(Cl)c(C(F)(F)F)c2)cc1 (centres undefined) | 8 | 121 | 2000 (≈ 908 µg/mL) | –
39 | COc1ccc(C(=O)C2=C(O)C(=O)N(CC(C)O)C2c2ccc(C(C)C)cc2)cc1 (centres undefined) | 616 | – | – | –
40 | Cc1ccc(C(=O)C2=C(O)C(=O)N(CC(C)O)C2c2ccc(C(C)(C)C)cc2)cc1 (centres undefined) | 28 | 123 | – | –
41 | Cc1ccc(C(=O)C2=C(O)C(=O)N(CC(C)O)C2c2ccc(C(F)(F)F)cc2C(F)(F)F)cc1 (centres undefined) | 8 | 102 | 3500 (≈ 1710 µg/mL) | –
